Screens (PubChem)
Compounds with a hit are over-represented: about 2.1% of the library has one in this group of screens.
Xi reactivation: activators of X-chromosome reactivation in mouse fibroblasts; XiGFP mouse fibroblasts, % GFP-positive cells imaging, 3 d; cells co-treated with 5-aza-dC sensitizer; scaled so ellipticine positive control = 100%; activation, % at 7.58 µM; actives 0.055% (n = 360,000);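 active = mean normalized replicate activation at least 10% and every replicate at or above 10%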;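 also: 0% = median of on-plate neutral control wells and 100% = ellipticine 6 µM median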
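System: SV40-immortalized XiGFP fibroblast cells, line 68-5-11 / Incubation: 3-day compound exposure, then 15 min fixation at room temperature / Compound: single concentration per compound, delivered by pin transfer / Buffer or medium: DMEM plus 5-aza-dC sensitizer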
EWS-Fli block: inhibitors of EWS/Fli oncoprotein transcriptional activity. A673 NR0B1-luciferase reporter, viability-normalised. inhibition, % at 12.6 µM. actives 0.67% (n = 350,000);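 active = mean inhibition of at least 50% after viability correction, with every replicate also passing that limit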;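 also: firefly luciferase signal divided by Alamar Blue viability fluorescence both relative to DMSO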
PAX8 reporter: lowers PAX8-driven luciferase in RMG-I cells. actives 1.2% (n = 360,000). inhibition, % at 12.6 µM. AID 652154. RMG-I TPO-luciferase reporter, SteadyGlo, 24 h;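 active = mean replicate inhibition at least 60% with every replicate also reaching 60%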;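 also: luciferase light reporting Pax8 driven TPO promoter activity; plate controls were median of neutral control wells for no effect and mitoxantrone controls for full effect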
AF4-AF9 inh: MLL-AF4/AF9 protein interaction inhibition; actives 0.47% (n = 350,000); inhibition, % at 10 µM; P42568; AlphaScreen, biotin-AF4 peptide binding to FLAG-AF9;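 active = every replicate reaching a set inhibition limit, whatever the replicate mean, cut at about 25% in these data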;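 also: 0% = plate neutral control median and 100% = total signal loss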
Target sequence (P42568 whole entry, looked up): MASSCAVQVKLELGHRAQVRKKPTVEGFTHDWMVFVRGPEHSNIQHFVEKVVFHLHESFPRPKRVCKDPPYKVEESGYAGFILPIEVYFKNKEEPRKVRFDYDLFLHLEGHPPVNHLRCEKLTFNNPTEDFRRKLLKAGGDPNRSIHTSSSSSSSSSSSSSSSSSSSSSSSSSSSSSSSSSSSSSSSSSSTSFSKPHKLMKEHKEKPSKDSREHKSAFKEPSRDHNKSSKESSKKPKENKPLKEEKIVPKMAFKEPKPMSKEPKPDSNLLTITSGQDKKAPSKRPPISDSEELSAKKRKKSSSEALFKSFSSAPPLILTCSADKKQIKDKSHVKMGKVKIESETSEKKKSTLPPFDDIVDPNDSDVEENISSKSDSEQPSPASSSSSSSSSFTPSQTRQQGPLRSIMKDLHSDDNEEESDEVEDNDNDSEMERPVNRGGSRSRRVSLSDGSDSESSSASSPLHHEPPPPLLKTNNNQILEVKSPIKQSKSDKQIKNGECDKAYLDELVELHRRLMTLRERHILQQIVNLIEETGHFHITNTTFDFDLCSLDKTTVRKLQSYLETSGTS
PGC1a acetyl inh: lowers PGC1a acetylation signal in U2OS cells; inhibition, % at 15.6 µM; AlphaScreen anti-acetyl-lysine; with virally co-expressed GCN5 acetyltransferase; actives 0.17% (n = 350,000); AID 651687;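 active = every replicate shows inhibition of at least 40%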;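 also: 0% = neutral control wells and 100% = positive control wells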
GSIS activator: primary screen for activators of insulin secretion dependent on glucose, INS-1E cells, GLuc reporter luminescence | activation, % at 16.6 µM | actives 0.61% (n = 370,000) | AID 743287 | INS-1E GLuc reporter insulin secretion, 2-3 h;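 active = lowest replicate activation of at least 40%, so every replicate reaches that level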;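 also: 0% = median of neutral control wells and 100% = median of IBMX positive control wells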
* marks the source's active call; other numbers are inactive results; ? = inconclusive; . = no result given.

SMILES	Xi reactivation	EWS-Fli block	PAX8 reporter	AF4-AF9 inh	PGC1a acetyl inh	GSIS activator
COc1cc(C2c3cc4c(cc3OC(NNC(N)=S)C2C)OCO4)cc(OC)c1OC (centres undefined)	1	61*	85*	1	-2	19
O=C(O)COc1ccccc1-c1ccccc1	0	-8	2	-6	-5	41*
COc1ccc(CCNC(=O)COC(=O)CSc2ccc(C(N)=O)cc2[N+](=O)[O-])cc1OC	0	-3	0	-2	.	46*
CCOc1cc(/C=N/NC(=O)CSc2cccc3cccnc23)ccc1O	0	-10	17	1	.	66*
CCCCCCN1C[C@H](n2cc(COC(=O)c3ccccc3)nn2)[C@@H](O)C[C@@H]1c1ccc(C)cc1	0	15	8	-4	-13	163*
Oc1cc(NCCc2cccnc2)cc2cccnc12	1	-13	46	?	22	-28
O=C(C[C@@H]1CC[C@H]2NC[C@H](O)COC[C@@H]2O1)Nc1ccccc1	0	-34	-26	-2	5	-6
CN(C)c1ccc(-c2nc3ccccc3c(=O)[nH]2)cc1	0	62*	81*	1	13	.
C=C(C)C1Cc2c(C)nn(-c3cccc4cccnc34)c2C1 (centres undefined)	0	6	5	0	5	51*
C[C@H]1CN([C@@H](C)CO)C(=O)c2cccc(NC(=O)Nc3cccc4ccccc34)c2O[C@H]1CN(C)C(=O)Nc1ccccc1	0	4	.	0	2	-5
C/C(=C\c1ccc(N)cc1)c1nc2ccccc2[nH]1	0	-121	-158	7	7	8
COc1ccc(NS(=O)(=O)c2cc(NC(=O)c3ccc(=O)[nH]n3)ccc2C)cc1	0	56*	26	1	-13	1
c1ccc(CN2CCC(=NNc3nc4ccccc4[nH]3)CC2)cc1	0	-33	16	34*	8	-28
C=C(C)C(=O)OC1(C(F)(F)F)Oc2cc(C)ccc2NC1=O (centres undefined)	.	.	93*	.	-23	.
Cc1c(CCCl)c(Cl)n2c(nc3ccccc32)c1C#N	0	46	87*	0	.	.
COc1ccccc1C#Cc1ccc([C@H]2[C@H](C#N)N(C(=O)C3CC3)[C@H]2CO)cc1	0	18	91*	-1	29	-3
COCC(=O)Nc1ccc2c(c1)C(=O)N(C)C[C@@H](OC)[C@H](C)CN(CC1CC1)[C@@H](C)CO2	-1	1	3	0	-7	13
C[C@@H]1CCCCO[C@H](CN(C)Cc2ccc(C(F)(F)F)cc2)[C@H](C)CN([C@H](C)CO)C(=O)c2cc(NC(=O)c3ccccc3)ccc2O1	-1	20	99*	0	-8	-9
COc1cc(/C=N\Nc2nc3ccccc3[nH]2)cc(OC)c1OC	.	.	-38	.	-1	.
C[C@@H]1CCCCO[C@@H](CN(C)Cc2ccc(Cl)c(Cl)c2)[C@H](C)CN([C@@H](C)CO)C(=O)c2cc(NS(=O)(=O)c3ccc(Cl)cc3)ccc2O1	0	9	104*	0	-22	-6
COc1ccc(NC(=O)N2CCCCN3[C@H](CO)[C@@H](c4ccc(C#Cc5ccccc5)cc4)[C@H]3C2)cc1	.	5	16	3	-19	.
COc1ccc([C@H]2CC(=O)C=C(c3ccc(-c4ccccc4)cc3)C2)cc1OC	0	-8	20	2	.	3
CC1=C(C(=O)N2CCOCC2)CC(CC(=O)NCCCN(C)C)C(=O)N1CCCN1CCCC1=O (centres undefined)	0	-5	-6	0	.	41*
C=CCC[C@@H](Cc1ccc(F)cc1)C(=O)OC[C@@H](Cc1c[nH]c2ccccc12)NC(=O)[C@H](CC=C)CC(=O)N(CCO)Cc1ccccc1	0	4	101*	-4	2	-6
C[C@H](CO)N1C[C@H](C)[C@H](CN(C)Cc2ccncc2)Oc2ccc(NC(=O)Nc3cccc4ccccc34)cc2CC1=O	-1	.	42	3	-1	-16
COc1cc(/C=C2/CCCC(C(=O)C(F)(F)F)=C2O)ccc1O	0	7	-12	-4	3	-9
O=c1[nH]nc(-c2cccs2)c2ccccc12	0	8	6	-1	6	172*
O=C(c1cccc(S(=O)(=O)NCc2ccccc2)c1)N1CCCC1	0	13	-2	-1	4	-1
CCCC(=O)N1CC2(C1)CN(C(=O)CC1CC1)[C@@H](CO)c1c2c2ccc(OC)cc2n1C	0	0	.	0	-7	0
